In ChEMBL document CHEMBL2029264, “Indole-based fibrates as potential hypolipidemic and antiobesity agents” (J Med Chem, 2012):

Assays:
Assay type in all cases: functional
[1] = tested on: Rattus norvegicus; experiment: Antihyperlipidemic activity in Triton WR-1339-induced hyperlipidemic rat assessed as decrease in plasma total cholesterol level at 100 mg/kg, po relative to control; set-up: scale not given: the % may be the effect or the level left
How it was run: (§1)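 Triton WR-1339 given to rats to induce hyperlipidemia; oral dosing. Plasma TC, PL, TG in mg/dL; PHLA as […]/h/mL plasma. Mean ± SD of six rats; Triton group compared with control, Triton plus dosed group compared with Triton group.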

[2] = tested on: Rattus norvegicus; experiment: Antihyperlipidemic activity in Triton WR-1339-induced hyperlipidemic rat assessed as decrease in plasma phospholipid level at 100 mg/kg, po relative to control; set-up: scale not given: the % may be the effect or the level left; how it was run: as §1
[3] = tested on: Rattus norvegicus; experiment: Antihyperlipidemic activity in Triton WR-1339-induced hyperlipidemic rat assessed as decrease in plasma triglyceride level at 100 mg/kg, po relative to control; set-up: scale not given: the % may be the effect or the level left; how it was run: as §1
[4] = tested on: Rattus norvegicus; experiment: Antihyperlipidemic activity in Triton WR-1339-induced hyperlipidemic rat assessed as increase in LCAT enzyme level at 100 mg/kg, po; how it was run: as §1
[5] = tested on: Rattus norvegicus; experiment: Antihyperlipidemic activity in Triton WR-1339-induced hyperlipidemic rat assessed as increase in PHLA enzyme level at 100 mg/kg, po; how it was run: as §1
[6] = tested on: Rattus norvegicus; experiment: Antihyperlipidemic activity in HFD-induced hyperlipidemic Charles Foster rat assessed as increase in plasma HDL-phospholipid level at 100 mg/kg, po administered for 4 weeks relative to control
How it was run: (§2)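 After 4 weeks high-fat feeding plus 4 weeks daily dosing, overnight fast, retro-orbital blood into EDTA tubes. Serum split into VLDL, LDL and HDL by polyanionic precipitation; each fraction assayed for TC, PL, TG and apoprotein (mg/dL plasma). Pooled data from 6 rats/group, mean ± SD, dosed groups compared with high-fat group.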

[7] = tested on: Rattus norvegicus; experiment: Antihyperlipidemic activity in HFD-induced hyperlipidemic Charles Foster rat assessed as decrease in plasma LDL-total cholesterol level at 100 mg/kg, po administered for 4 weeks relative to control; set-up: scale not given: the % may be the effect or the level left; how it was run: as §2
[8] = tested on: Rattus norvegicus; experiment: Antihyperlipidemic activity in HFD-induced hyperlipidemic Charles Foster rat assessed as decrease in plasma VLDL-phospholipid level at 100 mg/kg, po administered for 4 weeks relative to control; set-up: scale not given: the % may be the effect or the level left; how it was run: as §2
[9] = tested on: Rattus norvegicus; experiment: Antihyperlipidemic activity in HFD-induced hyperlipidemic Charles Foster rat assessed as decrease in serum phospholipid level at 100 mg/kg, po administered for 4 weeks relative to control; set-up: scale not given: the % may be the effect or the level left
How it was run: (§3)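 Male Charles Foster rats (200−225 g): high-fat diet 4 weeks, then diet plus daily dosing 4 weeks. Overnight fast, retro-orbital blood in EDTA (3 mg/mL blood), centrifuged to serum. TC, PL, TG in mg/dL; LCAT as nmol cholesterol released/h/L plasma. Mean ± SD; dosed groups compared with high-fat group, P by significance levels.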

[10] = tested on: Rattus norvegicus; experiment: Antihyperlipidemic activity in HFD-induced hyperlipidemic Charles Foster rat assessed as decrease in plasma LDL-apoprotein level at 100 mg/kg, po administered for 4 weeks relative to control; set-up: scale not given: the % may be the effect or the level left; how it was run: as §2
[11] = tested on: Rattus norvegicus; experiment: Antihyperlipidemic activity in HFD-induced hyperlipidemic Charles Foster rat assessed as decrease in serum triglyceride level at 100 mg/kg, po administered for 4 weeks relative to control; set-up: scale not given: the % may be the effect or the level left; how it was run: as §3
[12] = tested on: Rattus norvegicus; experiment: Antihyperlipidemic activity in HFD-induced hyperlipidemic Charles Foster rat assessed as decrease in liver phospholipid level at 100 mg/kg, po administered for 4 weeks relative to control; set-up: scale not given: the % may be the effect or the level left
How it was run: (§4)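 Adult male Charles Foster rats (200−225 g), high-fat diet 4 weeks, then diet plus daily dosing 4 more weeks; overnight fast, sacrifice, liver washed in cold 0.15 M KCl and held at 4 °C. Lipids extracted from liver homogenate in CHCl3/CH3OH (2:1 v/v), TC, PL and TG read in mg/g; pooled data from 6 rats/group, mean ± SD.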

[13] = tested on: Rattus norvegicus; experiment: Antihyperlipidemic activity in HFD-induced hyperlipidemic Charles Foster rat assessed as decrease in liver total cholesterol level at 100 mg/kg, po administered for 4 weeks relative to control; set-up: scale not given: the % may be the effect or the level left; how it was run: as §4
[14] = tested on: Rattus norvegicus; experiment: Antihyperlipidemic activity in HFD-induced hyperlipidemic Charles Foster rat assessed as increase in serum LCAT enzyme level at 100 mg/kg, po administered for 4 weeks relative to control; how it was run: as §3
[15] = tested on: Rattus norvegicus; experiment: Antihyperlipidemic activity in HFD-induced hyperlipidemic Charles Foster rat assessed as increase in plasma HDL-total cholesterol level at 100 mg/kg, po administered for 4 weeks relative to control; how it was run: as §2
[16] = tested on: Rattus norvegicus; experiment: Antihyperlipidemic activity in HFD-induced hyperlipidemic Charles Foster rat assessed as decrease in liver triglyceride level at 100 mg/kg, po administered for 4 weeks relative to control; set-up: scale not given: the % may be the effect or the level left; how it was run: as §4
[17] = tested on: Rattus norvegicus; experiment: Antihyperlipidemic activity in HFD-induced hyperlipidemic Charles Foster rat assessed as decrease in plasma VLDL-apoprotein level at 100 mg/kg, po administered for 4 weeks relative to control; set-up: scale not given: the % may be the effect or the level left; how it was run: as §2
[18] = tested on: Rattus norvegicus; experiment: Antihyperlipidemic activity in HFD-induced hyperlipidemic Charles Foster rat assessed as increase in [I125]-LDL catabolism in plasma membrane of liver at 100 mg/kg/day, po administered for 4 weeks
How it was run: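 Rats on 8 weeks total of high-fat diet, dosed daily for the last 4 weeks, then sacrificed. Human serum LDL radiolabeled with I125; specific binding to liver plasma membrane preparation measured as receptor-mediated LDL catabolism. Mean ± SD, n = 6.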

[19] = tested on: Rattus norvegicus; experiment: Antihyperlipidemic activity in HFD-induced hyperlipidemic Charles Foster rat assessed as decrease in plasma VLDL-triglyceride level at 100 mg/kg, po administered for 4 weeks relative to control; set-up: scale not given: the % may be the effect or the level left; how it was run: as §2
[20] = tested on: Rattus norvegicus; experiment: Antihyperlipidemic activity in HFD-induced hyperlipidemic Charles Foster rat assessed as increase in plasma HDL-triglyceride level at 100 mg/kg, po administered for 4 weeks relative to control; how it was run: as §2
[21] = tested on: Rattus norvegicus; experiment: Antihyperlipidemic activity in HFD-induced hyperlipidemic Charles Foster rat assessed as decrease in plasma LDL-phospholipid level at 100 mg/kg, po administered for 4 weeks relative to control; set-up: scale not given: the % may be the effect or the level left; how it was run: as §2
[22] = tested on: Rattus norvegicus; experiment: Antihyperlipidemic activity in HFD-induced hyperlipidemic Charles Foster rat assessed as increase in plasma HDL-apoprotein level at 100 mg/kg, po administered for 4 weeks relative to control; how it was run: as §2
[23] = tested on: Rattus norvegicus; experiment: Antihyperlipidemic activity in HFD-induced hyperlipidemic Charles Foster rat assessed as decrease in plasma VLDL-total cholesterol level at 100 mg/kg, po administered for 4 weeks relative to control; set-up: scale not given: the % may be the effect or the level left; how it was run: as §2
[24] = tested on: Rattus norvegicus; experiment: Antihyperlipidemic activity in HFD-induced hyperlipidemic Charles Foster rat assessed as decrease in serum total cholesterol level at 100 mg/kg, po administered for 4 weeks relative to control; set-up: scale not given: the % may be the effect or the level left; how it was run: as §3
[25] = tested on: Rattus norvegicus; experiment: Antihyperlipidemic activity in HFD-induced hyperlipidemic Charles Foster rat assessed as decrease in plasma LDL-triglyceride level at 100 mg/kg, po administered for 4 weeks relative to control; set-up: scale not given: the % may be the effect or the level left; how it was run: as §2
[26] = tested on: Rattus norvegicus; experiment: Antihyperlipidemic activity in HFD-induced hyperlipidemic Charles Foster rat assessed as reactivation of LPL activity at 100 mg/kg, po administered for 4 weeks relative to control
How it was run: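 Male Charles Foster rats fed high-fat diet 4 weeks, then diet plus daily dosing 4 weeks. Liver homogenized (10% w/v) in cold 100 mM phosphate buffer pH 7.2; total lipolytic LPL activity read as nmol free fatty acid formed/h/mg protein; pooled data from 6 rats/group, mean ± SD.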

[27] = tested on: Rattus norvegicus; experiment: Antihyperlipidemic activity in HFD-induced hyperlipidemic Charles Foster rat assessed as increase in deoxycholic acid excretion in feces at 100 mg/kg/day, po administered for 4 weeks measured after 30 days relative to control
How it was run: (§5)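 Rats fed high-fat diet 4 weeks, then diet plus daily dosing 4 weeks. Cholic and deoxycholic acid excreted in feces measured; dosed groups compared with high-fat group, control compared with high-fat group.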

[28] = tested on: Rattus norvegicus; experiment: Antihyperlipidemic activity in HFD-induced hyperlipidemic Charles Foster rat assessed as increase in cholic acid excretion in feces at 100 mg/kg/day, po administered for 4 weeks measured after 30 days relative to control; how it was run: as §5

## CCOC(=O)COc1ccc(C(c2cn(C)c3ccccc23)c2cn(C)c3ccccc23)cc1
[1]
  Activity: 10%
[2]
  Activity: 12%
[3]
  Activity: 9%

## CCOC(=O)C(C)(C)Oc1ccc(C(c2cn(C)c3ccccc23)c2cn(C)c3ccccc23)cc1
[1]
  Activity: 10%
[2]
  Activity: 9%
[3]
  Activity: 5%

## CCOC(=O)COc1ccc(C(c2c[nH]c3ccccc23)c2c[nH]c3ccccc23)cc1
[1]
  Activity: 12%
[2]
  Activity: 25%
[3]
  Activity: 10%

## CCOC(=O)COc1ccc(C(c2cn(CC)c3ccccc23)c2cn(CC)c3ccccc23)cc1
[1]
  Activity: 12%
[2]
  Activity: 6%
[3]
  Activity: 10%

## CCOC(=O)C(C)(C)Oc1ccc(C(c2cn(CC)c3ccccc23)c2cn(CC)c3ccccc23)cc1
[1]
  Activity: 11%
[2]
  Activity: 9%
[3]
  Activity: 9%

## Cc1ccc(C)c(OCCCC(C)(C)C(=O)O)c1 [GEMFIBROZIL]
[4]
  Activity: 27 nmol/h/mL
[1]
  Activity: 33%
[2]
  Activity: 35%
[5]
  percent increase: 27%
[3]
  Activity: 35%

## CC(C)OC(=O)C(C)(C)Oc1ccc(C(=O)c2ccc(Cl)cc2)cc1 [FENOFIBRATE]
[6]
  Activity: 15%
[7]
  Activity: 28%
[8]
  Activity: 24%
[9]
  Activity: 34%
[10]
  Activity: 28%
[11]
  Activity: 33%
[12]
  Activity: 33%
[13]
  Activity: 37%
[14]
  Activity: 34%
[15]
  Activity: 16%
[16]
  Activity: 34%
[17]
  Activity: 35%
[18]
  Activity: 30%
[19]
  Activity: 30%
[20]
  Activity: 16%
[21]
  Activity: 28%
[22]
  Activity: 17%
[23]
  Activity: 28%
[24]
  Activity: 36%
[25]
  Activity: 27%
[26]
  Activity: 26%
[27]
  Activity: 33%
[28]
  Activity: 31%

## CCOC(=O)C(C)Oc1ccc(C(c2cn(C)c3ccccc23)c2cn(C)c3ccccc23)cc1 (stereo not drawn)
[1]
  Activity: 10%
[2]
  Activity: 6%
[3]
  Activity: 8%

## CCOC(=O)C(C)(C)Oc1ccc(C(c2c[nH]c3ccccc23)c2c[nH]c3ccccc23)cc1
[1]
  Activity: 9%
[2]
  Activity: 9%
[3]
  Activity: 6%

## CCOC(=O)C(C)Oc1ccc(C(c2c(C)[nH]c3ccccc23)c2c(C)[nH]c3ccccc23)cc1 (stereo not drawn)
[1]
  Activity: 9%
[2]
  Activity: 5%
[3]
  Activity: 8%

## CCOC(=O)CCCOc1ccc(C(c2c[nH]c3ccccc23)c2c[nH]c3ccccc23)cc1
[1]
  Activity: 12%
[2]
  Activity: 15%
[3]
  Activity: 12%

## CCOC(=O)C(C)Oc1ccc(C(c2c(C)n(C)c3ccccc23)c2c(C)n(C)c3ccccc23)cc1 (stereo not drawn)
[1]
  Activity: 10%
[2]
  Activity: 10%
[3]
  Activity: 6%
